# Laboratory results reported in ChEMBL document CHEMBL1134325, “Diaminoindanes as microsomal triglyceride transfer protein inhibitors” (J Med Chem, 2001).
# What was measured:
# [1] = system: Rattus norvegicus; test: Inhibition of total cholesterol in normolipidemic rats after 2 hr of 10 mg/kg oral dosing; assay type: functional
# Outline: (§1)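 Overnight-fasted normolipidemic rats received a single oral dose in cornstarch vehicle. Blood was drawn at 2, 6 and 24 h post-dose and assayed for triglycerides and total cholesterol, with free access to food after the 6 h sample. Value is mean percent inhibition versus a separate vehicle-treated group, unpaired t test p < 0.05, NS = no significant change, N = 6.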
# [2] = system: Canis familiaris; test: Inhibition of plasma total triglycerides in the normolipidemic dogs after day 4 of oral administration of 1 mg/kg/ day; assay type: functional, Canis lupus familiaris
# [3] = system: Rattus norvegicus; test: Inhibition of total cholesterol in normolipidemic rats after 24 hr of 10 mg/kg oral dosing; assay type: functional; outline: as §1
# [4] = system: Canis familiaris; test: Inhibition of plasma total triglycerides in the normolipidemic dogs after day 4 of oral administration of 5 mg/kg/ day; assay type: functional, Canis lupus familiaris
# [5] = system: Canis familiaris; test: Inhibition of plasma total triglycerides in the normolipidemic dogs after day 3 of oral administration of 2.5 mg/kg/ day.; assay type: functional, Canis lupus familiaris
# [6] = system: Canis familiaris; test: Inhibition of plasma total cholesterol in the normolipidemic dogs after day 2 of oral administration of 5 mg/kg/ day.; assay type: functional, Canis lupus familiaris
# Outline: (§2)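 Normolipidemic dogs dosed once daily for 4 days by oral gavage, compound suspended in cornstarch vehicle. Plasma sampled 24 h after dosing on days 0, 2, 3 and 4, assayed for triglycerides and total cholesterol (mg/dL). Mean percent inhibition versus day-0 level is given for treated dogs; n = 6 per group; significance by one-way ANOVA, p < 0.05.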
# [7] = system: Rattus norvegicus; test: Inhibition of plasma triglycerides in normolipidemic rats after 24 hr of 50 mg/kg oral dosing; assay type: functional; outline: as §1
# [8] = system: Rattus norvegicus; test: Inhibition of plasma triglycerides in normolipidemic rats after 2 hr of 10 mg/kg oral dosing; assay type: functional; outline: as §1
# [9] = system: Canis familiaris; test: Inhibition of plasma total cholesterol in the normolipidemic dogs after day 2 of oral administration of 1 mg/kg/ day.; assay type: functional, Canis lupus familiaris; outline: as §2
# [10] = system: Rattus norvegicus; test: Inhibition of plasma triglycerides in normolipidemic rats after 2 hr of 50 mg/kg oral dosing; assay type: functional; outline: as §1
# [11] = system: Canis familiaris; test: Inhibition of plasma total cholesterol in the normolipidemic dogs after day 4 of oral administration of 10 mg/kg/ day.; assay type: functional, Canis lupus familiaris; outline: as §2
# [12] = molecular target: T1, Microsomal triglyceride transfer protein large subunit (Homo sapiens, UniProt P55157); test: In vitro inhibitory activity against MTP using MTP transfer assay
# T1 sequence (P55157 whole entry): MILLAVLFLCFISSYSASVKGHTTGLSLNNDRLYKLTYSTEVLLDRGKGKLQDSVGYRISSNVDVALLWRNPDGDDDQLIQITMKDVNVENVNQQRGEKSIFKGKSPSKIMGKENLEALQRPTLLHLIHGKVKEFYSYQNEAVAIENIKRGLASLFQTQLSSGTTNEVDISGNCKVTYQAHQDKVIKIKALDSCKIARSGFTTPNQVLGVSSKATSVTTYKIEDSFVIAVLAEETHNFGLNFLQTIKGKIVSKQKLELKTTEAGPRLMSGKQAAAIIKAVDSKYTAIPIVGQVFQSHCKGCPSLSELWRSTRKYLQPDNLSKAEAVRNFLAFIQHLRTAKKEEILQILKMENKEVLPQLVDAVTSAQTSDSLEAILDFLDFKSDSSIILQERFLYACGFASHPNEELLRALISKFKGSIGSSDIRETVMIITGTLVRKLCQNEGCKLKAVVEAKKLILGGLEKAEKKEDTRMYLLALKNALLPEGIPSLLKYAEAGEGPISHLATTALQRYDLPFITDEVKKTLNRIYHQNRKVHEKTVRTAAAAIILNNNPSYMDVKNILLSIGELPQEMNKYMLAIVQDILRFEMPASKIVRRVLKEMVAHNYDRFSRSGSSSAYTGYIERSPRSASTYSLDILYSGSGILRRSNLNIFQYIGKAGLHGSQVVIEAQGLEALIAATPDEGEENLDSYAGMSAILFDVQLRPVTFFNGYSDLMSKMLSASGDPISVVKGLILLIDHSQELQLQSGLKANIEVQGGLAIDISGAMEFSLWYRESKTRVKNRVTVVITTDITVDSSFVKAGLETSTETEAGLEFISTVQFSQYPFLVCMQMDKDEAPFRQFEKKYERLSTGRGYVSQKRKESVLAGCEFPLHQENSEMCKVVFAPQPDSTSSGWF
# [13] = system: Canis familiaris; test: Inhibition of plasma total triglycerides in the normolipidemic dogs after day 0 of oral administration of 2.5 mg/kg/ day.; assay type: functional, Canis lupus familiaris; outline: as §2
# [14] = system: Canis familiaris; test: Inhibition of plasma total cholesterol in the normolipidemic dogs after day 4 of oral administration of 1 mg/kg/ day; assay type: functional, Canis lupus familiaris; outline: as §2
# [15] = system: Canis familiaris; test: Inhibition of plasma total cholesterol in the normolipidemic dogs after day 3 of oral administration of 5 mg/kg/ day.; assay type: functional, Canis lupus familiaris; outline: as §2
# [16] = system: Canis familiaris; test: Inhibition of plasma total cholesterol in the normolipidemic dogs after day 4 of oral administration of 2.5 mg/kg/ day; assay type: functional, Canis lupus familiaris; outline: as §2
# [17] = system: Canis familiaris; test: Inhibition of plasma total cholesterol in the normolipidemic dogs after day 0 of oral administration of 5 mg/kg/ day.; assay type: functional, Canis lupus familiaris; outline: as §2
# [18] = system: Canis familiaris; test: Inhibition of plasma total triglycerides in the normolipidemic dogs after day 3 of oral administration of 10 mg/kg/ day.; assay type: functional, Canis lupus familiaris
# [19] = system: Canis familiaris; test: Inhibition of plasma total cholesterol in the normolipidemic dogs after day 3 of oral administration of 1 mg/kg/ day.; assay type: functional, Canis lupus familiaris; outline: as §2
# [20] = system: Rattus norvegicus; test: Inhibition of total cholesterol in normolipidemic rats after 6 hr of 50 mg/kg oral dosing; assay type: functional; outline: as §1
# [21] = system: Rattus norvegicus; test: Inhibition of total cholesterol in normolipidemic rats after 24 hr of 50 mg/kg oral dosing; assay type: functional; outline: as §1
# [22] = system: Canis familiaris; test: Inhibition of plasma total triglycerides in the normolipidemic dogs after day 2 of oral administration of 10 mg/kg/ day.; assay type: functional, Canis lupus familiaris; outline: as §2
# [23] = system: Canis familiaris; test: Inhibition of plasma total cholesterol in the normolipidemic dogs after day 4 of oral administration of 5 mg/kg/ day; assay type: functional, Canis lupus familiaris; outline: as §2
# [24] = system: Canis familiaris; test: Inhibition of plasma total cholesterol in the normolipidemic dogs after day 3 of oral administration of 10 mg/kg/ day.; assay type: functional, Canis lupus familiaris; outline: as §2
# [25] = system: Rattus norvegicus; test: Inhibition of plasma triglycerides in normolipidemic rats after 6 hr of 50 mg/kg oral dosing; assay type: functional; outline: as §1
# [26] = system: Canis familiaris; test: Inhibition of plasma total triglycerides in the normolipidemic dogs after day 3 of oral administration of 1 mg/kg/ day.; assay type: functional, Canis lupus familiaris; outline: as §2
# [27] = system: Canis familiaris; test: Inhibition of plasma total cholesterol in the normolipidemic dogs after day 2 of oral administration of 2.5 mg/kg/ day.; assay type: functional, Canis lupus familiaris; outline: as §2
# [28] = system: Canis familiaris; test: Inhibition of plasma total cholesterol in the normolipidemic dogs after day 0 of oral administration of 1 mg/kg/ day.; assay type: functional, Canis lupus familiaris; outline: as §2
# [29] = system: Canis familiaris; test: Inhibition of plasma total triglycerides in the normolipidemic dogs after day 0 of oral administration of 1 mg/kg/ day.; assay type: functional, Canis lupus familiaris; outline: as §2
# [30] = system: Rattus norvegicus; test: Inhibition of plasma triglycerides in normolipidemic rats after 6 hr of 10 mg/kg oral dosing; no significant change; assay type: functional, organism-based; set-up: dose 10 mg/kg; outline: as §1
# [31] = system: Canis familiaris; test: Inhibition of plasma total triglycerides in the normolipidemic dogs after day 0 of oral administration of 10 mg/kg/ day.; assay type: functional, Canis lupus familiaris; outline: as §2
# [32] = system: Canis familiaris; test: Inhibition of plasma total cholesterol in the normolipidemic dogs after day 2 of oral administration of 10 mg/kg/ day.; assay type: functional, Canis lupus familiaris; outline: as §2
# [33] = system: Canis familiaris; test: Inhibition of plasma total triglycerides in the normolipidemic dogs after day 3 of oral administration of 5 mg/kg/ day.; assay type: functional, Canis lupus familiaris
# [34] = system: Rattus norvegicus; test: Inhibition of plasma triglycerides in normolipidemic rats after 24 h of 10 mg/kg oral dosing; assay type: functional; outline: as §1
# [35] = system: Canis familiaris; test: Inhibition of plasma total triglycerides in the normolipidemic dogs after day 0 of oral administration of 5 mg/kg/ day.; assay type: functional, Canis lupus familiaris; outline: as §2
# [36] = system: Canis familiaris; test: Inhibition of plasma total triglycerides in the normolipidemic dogs after day 2 of oral administration of 1 mg/kg/ day.; assay type: functional, Canis lupus familiaris; outline: as §2
# [37] = system: Canis familiaris; test: Inhibition of plasma total cholesterol in the normolipidemic dogs after day 0 of oral administration of 10 mg/kg/ day.; assay type: functional, Canis lupus familiaris; outline: as §2
# [38] = system: Rattus norvegicus; test: Inhibition of total cholesterol in normolipidemic rats after 2 hr of 50 mg/kg oral dosing; assay type: functional; outline: as §1
# [39] = system: Canis familiaris; test: Inhibition of plasma total triglycerides in the normolipidemic dogs after day 4 of oral administration of 2.5 mg/kg/ day; assay type: functional, Canis lupus familiaris
# [40] = system: Canis familiaris; test: Inhibition of plasma total cholesterol in the normolipidemic dogs after day 0 of oral administration of 2.5 mg/kg/ day.; assay type: functional, Canis lupus familiaris; outline: as §2
# [41] = system: Canis familiaris; test: Inhibition of plasma total triglycerides in the normolipidemic dogs after day 2 of oral administration of 2.5 mg/kg/ day.; assay type: functional, Canis lupus familiaris; outline: as §2
# [42] = system: Canis familiaris; test: Inhibition of plasma total triglycerides in the normolipidemic dogs after day 4 of oral administration of 10 mg/kg/ day; assay type: functional, Canis lupus familiaris
# [43] = system: Canis familiaris; test: Inhibition of plasma total triglycerides in the normolipidemic dogs after day 2 of oral administration of 5 mg/kg/ day.; assay type: functional, Canis lupus familiaris; outline: as §2
# [44] = system: Canis familiaris; test: Inhibition of plasma total cholesterol in the normolipidemic dogs after day 3 of oral administration of 2.5 mg/kg/ day.; assay type: functional, Canis lupus familiaris; outline: as §2
# [45] = system: Rattus norvegicus; test: Inhibition of total cholesterol in normolipidemic rats after 6 hr of 10 mg/kg oral dosing; assay type: functional; outline: as §1
smiles,measurement,setting,value
COC(=O)N1CCN([C@H]2Cc3ccc(NC(=O)c4cccc(C)c4-c4ccc(C(F)(F)F)cc4)cc3C2)CC1,Reduction,[1],40%
same,Lipid level,[2],28 mg/dL
same,Reduction,[3],15%
same,Lipid level,[4],14 mg/dL
same,Lipid level,[5],20 mg/dL
same,Lipid level,[6],79 mg/dL
same,Reduction,[7],44%
same,Reduction,[8],70%
same,Lipid level,[9],91 mg/dL
same,Reduction,[10],80%
same,Lipid level,[11],<31 mg/dL
same,IC50,[12],40 nM
same,Lipid level,[13],58 mg/dL
same,Lipid level,[14],<73 mg/dL
same,Lipid level,[15],<53 mg/dL
same,Lipid level,[16],<42 mg/dL
same,Lipid level,[17],127 mg/dL
same,Lipid level,[18],18 mg/dL
same,Lipid level,[19],83 mg/dL
same,Reduction,[20],50%
same,Reduction,[21],18%
same,Lipid level,[22],24 mg/dL
same,Lipid level,[23],38 mg/dL
same,Lipid level,[24],50 mg/dL
same,Reduction,[25],56%
same,Lipid level,[26],26 mg/dL
same,Lipid level,[27],67 mg/dL
same,Lipid level,[28],120 mg/dL
same,Lipid level,[29],38 mg/dL
same,NS,[30],no significant change
same,Lipid level,[31],62 mg/dL
same,Lipid level,[32],79 mg/dL
same,Lipid level,[33],17 mg/dL
same,Reduction,[34],29%
same,Lipid level,[35],37 mg/dL
same,Lipid level,[36],28 mg/dL
same,Lipid level,[37],143 mg/dL
same,Reduction,[38],35%
same,Lipid level,[39],25 mg/dL
same,Lipid level,[40],109 mg/dL
same,Lipid level,[41],28 mg/dL
same,Lipid level,[42],19 mg/dL
same,Lipid level,[43],20 mg/dL
same,Lipid level,[44],53 mg/dL
same,Reduction,[45],29%
